From ChEMBL document CHEMBL2062429, “Structure-based design, synthesis, and biological evaluation of dihydroquinazoline-derived potent β-secretase inhibitors” (Bioorg Med Chem Lett, 2012)

Legend:
Beta-secretase 1 = Beta-secretase 1 (Homo sapiens, UniProt P56817); assay: Inhibition of recombinant beta-secretase 1
[1] = Inhibition of beta-secretase in neuroblastoma cells assessed as inhibition of amyloid beta production; format: cell-based; details: Homo sapiens
Summary of the method: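 Cell-based assay in neuroblastoma cells. IC50 is reported as an average value.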

Sequence of Beta-secretase 1 (P56817 whole entry): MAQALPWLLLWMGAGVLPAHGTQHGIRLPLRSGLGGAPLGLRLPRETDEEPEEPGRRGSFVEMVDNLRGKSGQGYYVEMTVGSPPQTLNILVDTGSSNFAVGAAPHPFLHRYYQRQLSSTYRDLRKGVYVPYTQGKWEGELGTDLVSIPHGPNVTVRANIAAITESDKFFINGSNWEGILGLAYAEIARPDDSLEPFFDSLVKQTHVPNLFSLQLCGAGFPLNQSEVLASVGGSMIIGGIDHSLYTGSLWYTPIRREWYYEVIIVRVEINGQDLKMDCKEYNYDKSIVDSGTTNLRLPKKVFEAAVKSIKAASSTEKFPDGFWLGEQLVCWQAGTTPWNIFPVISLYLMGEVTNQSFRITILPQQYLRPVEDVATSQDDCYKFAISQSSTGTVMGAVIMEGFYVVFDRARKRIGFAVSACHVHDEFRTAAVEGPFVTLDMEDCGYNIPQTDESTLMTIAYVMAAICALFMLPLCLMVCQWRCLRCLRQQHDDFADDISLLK

SMILES	Ki (Beta-secretase 1)	IC50 [1]
Cc1nc(CCN(C(=O)CC[C@@H](C2CCCCC2)N2Cc3cc(Oc4ccccc4)ccc3N=C2N)C2CCCCC2)cs1	106 nM	–
CN(C(=O)CC[C@@H](c1ccccc1)N1Cc2cc(Oc3ccccc3)ccc2N=C1N)C1CCCCC1	164 nM	482 nM
CN(C(=O)OC[C@@H](c1ccccc1)N1Cc2cc(Oc3ccccc3)ccc2N=C1N)C1CCCCC1	783 nM	3400 nM
CN(C(=O)OC[C@@H](C1CCCCC1)N1Cc2cc(Oc3ccccc3)ccc2N=C1N)C1CCCCC1	37.5 nM	–
NC1=Nc2ccc(Oc3ccccc3)cc2CN1[C@@H](COC(=O)NC1CCCCC1)C1CCCCC1	60 nM	–
CN(C(=O)CC[C@@H]([C@H]1CCCOC1)N1Cc2cc(Oc3ccccc3)ccc2N=C1N)C1CCCCC1	122 nM	–
Cc1nc(CN(C(=O)OC[C@@H](C2CCCCC2)N2Cc3cc(Oc4ccccc4)ccc3N=C2N)C2CCCCC2)cs1	1460 nM	–
Cc1nc(CN(C(=O)CC[C@@H](C2CCCCC2)N2Cc3cc(Oc4ccccc4)ccc3N=C2N)C2CCCCC2)cs1	79 nM	390 nM
Cc1nc(C(C)N(C(=O)CC[C@@H](C2CCCCC2)N2Cc3cc(Oc4ccccc4)ccc3N=C2N)C2CCCCC2)cs1 (stereo partly drawn)	104 nM	–
CC(C)c1nc(CN(C(=O)CC[C@@H](C2CCCCC2)N2Cc3cc(Oc4ccccc4)ccc3N=C2N)C2CCCCC2)cs1	144 nM	–
COCc1nc(CN(C(=O)CC[C@@H](C2CCCCC2)N2Cc3cc(Oc4ccccc4)ccc3N=C2N)C2CCCCC2)cs1	13 nM	21 nM
Cn1cc(CN(C(=O)CC[C@@H](C2CCCCC2)N2Cc3cc(Oc4ccccc4)ccc3N=C2N)C2CCCCC2)cn1	11 nM	23 nM
NC1=Nc2ccc(Oc3ccccc3)cc2CN1[C@@H](CCC(=O)N(Cc1cn[nH]c1)C1CCCCC1)C1CCCCC1	23 nM	–
Cc1[nH]ncc1CN(C(=O)CC[C@@H](C1CCCCC1)N1Cc2cc(Oc3ccccc3)ccc2N=C1N)C1CCCCC1	39 nM	51 nM
CN(C(=O)CC[C@@H](C1CCCCC1)N1Cc2cc(Oc3ccccc3)ccc2N=C1N)C1CCCCC1	–	71 nM
CN(C(=O)OC[C@@H](C1CCCOC1)N1Cc2cc(Oc3ccccc3)ccc2N=C1N)C1CCCCC1 (mixture of isomers)	104 nM	1100 nM
